Results taken from publication PMC548356 (Nucleic Acids Research, 2005).
pIC50, pKi: −log10 of the molar value. Read-outs that look alike come from different tables or passages of the source.

Experiments:
Poa1p [1] = target: T1, Poa1p (Saccharomyces cerevisiae, UniProt P38218); assay: Inhibition of Appr1p phosphatase activity of Poa1p; type: biochemical
T1 sequence (P38218 1-177): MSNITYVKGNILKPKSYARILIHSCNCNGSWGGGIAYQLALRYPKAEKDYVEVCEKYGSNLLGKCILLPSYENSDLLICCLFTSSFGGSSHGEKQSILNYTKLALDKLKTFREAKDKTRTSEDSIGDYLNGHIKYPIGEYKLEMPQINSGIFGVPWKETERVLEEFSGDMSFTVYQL
Outline: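 Candidate inhibitors were first surveyed at 10 mM under two conditions: 8 nM Poa1p with 26 nM Appr1p for 1 h, and 35 nM Poa1p with 5 μM Appr1p for 2 h. IC50 was then obtained by titrating inhibitor concentration with 35 nM Poa1p and 5 μM Appr1p for 2 h. Readout was radiolabeled Appr1p conversion, separated by TLC.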

Hal2p [2] = assay: Inhibition of Appr1p phosphatase activity of Hal2p; type: biochemical, Saccharomyces cerevisiae; conditions: Appr1p well below KM; data not shown
Outline: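 Purified His6-Hal2p at 104 nM was mixed with 5 nM Appr1p and each potential inhibitor at 10 mM. Incubation lasted long enough to convert ~50% of substrate without inhibitor. Labeled product was resolved by PEI-cellulose TLC and quantified by phosphorimaging.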

yeast crude extracts = assay: Appr1p processing activity of yeast crude extracts; type: biochemical, Saccharomyces cerevisiae; conditions: for extract amount by which Appr1p is 50% processed: 17 nM Ap*pr1p, 1 h, 30°C
Outline: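 Yeast strains (BY4741 background: wild type, poa1, hal2, and the double deletion) were grown to A600 1.0, washed in cold water, stored at −70°C and lysed with glass beads. Extracts were assayed in 5-fold serial dilutions (starting 16, 29, 23 and 21 μg respectively) with 17 nM Ap*pr1p for 1 h at 30°C. Reactions were phenol:chloroform-treated and resolved on PEI-cellulose TLC.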

Poa1p [3] = target: T1, Poa1p; assay: KI for ADP-ribose by the method of Dixon; type: biochemical
Outline: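 Ap*pr1p hydrolysis by 43 nM Poa1p at four fixed Appr1p concentrations (1–25 μM) with ADP-ribose 0–300 μM. Initial-rate inverses plotted against [ADP-ribose]; resulting slopes replotted against 1/[Appr1p]. KI derived from the secondary slope (KM/(Vmax·KI)) using known KM and Vmax for Appr1p. All fits by linear regression.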

Poa1p [4] = target: T1, Poa1p; assay: Appr1p phosphatase assay, steady-state kinetics of Poa1p; type: biochemical
Hal2p [5] = assay: Appr1p phosphatase and pAp phosphatase assay, steady-state kinetics of Hal2p; type: biochemical, Saccharomyces cerevisiae; conditions: for Km / kcat: substrate of Hal2p, 30°C, pH 7.5
[6] = read-out: Inhibition in survey at 10 mM competitor (IC50), 10 mM competitor, 8 nM Poa1p, 26 nM Appr1p, 1 h, and 35 nM Poa1p, 5 μM Appr1p, 2 h
[7] = substrate of Poa1p, 30°C, pH 7.5, 21 nM Poa1p

| pIC50 (Poa1p [1]; [6]) | pIC50 (Poa1p [1]; 35 nM Poa1p, 5 μM Appr1p, 2 h) | Inhibition of Appr1p phosphatase activity of Hal2p (in words) (Hal2p [2]) | Structure (SMILES) | also measured |
| --- | --- | --- | --- | --- |
| < 2.00 | – | – | Nc1ncnc2c1ncn2[C@@H]1O[C@H](COP(=O)(O)O)[C@@H](O)[C@H]1O [5′pA, AMP] | – |
| – | 4.52 | inhibited | Nc1ncnc2c1ncn2[C@@H]1O[C@H](COP(=O)(O)OP(=O)(O)OC[C@H]2OC(O)[C@H](O)[C@@H]2O)[C@@H](O)[C@H]1O (stereo partly drawn) [ADPR, ADP-ribose] | pKi (Poa1p [3]; 43 nM Poa1p, varied Appr1p and ADP-ribose (0–300 μM), Dixon plot): 4.77; mode of inhibition (Poa1p [3]; plots of inverse initial rates versus inhibitor concentration): classical competitive inhibition |
| – | < 2.00 | – | Nc1ncnc2c1ncn2[C@@H]1O[C@H](COP(=O)(O)OP(=O)(O)O)[C@@H](O)[C@H]1O [ADP] | – |
| – | 3.00 | – | Nc1ncnc2c1ncn2[C@@H]1O[C@H](COP(=O)(O)OP(=O)(O)OC[C@H]2O[C@@H](n3cnc4c(N)ncnc43)[C@H](O)[C@@H]2O)[C@@H](O)[C@H]1O [AppA] | – |
| – | 2.70 | inhibited | NC(=O)c1ccc[n+]([C@H]2O[C@@H](COP(=O)([O-])OP(=O)(O)OC[C@H]3O[C@@H](n4cnc5c(N)ncnc54)[C@H](OP(=O)(O)O)[C@@H]3O)[C@H](O)[C@@H]2O)c1 [NADP] | – |
| – | 2.82 | – | NC(=O)c1ccc[n+]([C@@H]2O[C@H](COP(=O)([O-])OP(=O)(O)OC[C@H]3O[C@@H](n4cnc5c(N)ncnc54)[C@H](O)[C@@H]3O)[C@@H](O)[C@H]2O)c1 [NAD] | – |

The remaining lines, values behind:

| Structure (SMILES) | pIC50 (Poa1p [1]; [6]) | pIC50 (Poa1p [1]; 35 nM Poa1p, 5 μM Appr1p, 2 h) | Inhibition of Appr1p phosphatase activity of Hal2p (in words) (Hal2p [2]) | also measured |
| --- | --- | --- | --- | --- |
| Nc1ncnc2c1ncn2[C@@H]1O[C@H](CO)[C@@H](O)[C@H]1OP(=O)(O)O [2′pA] | < 2.00 | – | – | – |
| Nc1ccn([C@@H]2O[C@H](CO)[C@@H](O)[C@H]2OP(=O)(O)O)c(=O)n1 [2′pC] | – | < 2.00 | – | – |
| Nc1nc2c(ncn2[C@@H]2O[C@H](CO)[C@@H](O)[C@H]2OP(=O)(O)O)c(=O)[nH]1 [2′pG] | < 2.00 | – | inhibited | – |
| Nc1ncnc2c1ncn2[C@@H]1O[C@H](CO)[C@@H](OP(=O)(O)O)[C@H]1O [3′pA] | – | < 2.00 | inhibited | – |
| Nc1ccn([C@@H]2O[C@H](CO)[C@@H](OP(=O)(O)O)[C@H]2O)c(=O)n1 [3′pC] | < 2.00 | – | – | – |
| Nc1nc2c(ncn2[C@@H]2O[C@H](CO)[C@@H](OP(=O)(O)O)[C@H]2O)c(=O)[nH]1 [3′pG] | < 2.00 | – | – | Inhibition of phosphatase activity remaining in poa1-Δ extract (in words) (yeast crude extracts; poa1-Δ extract, data not shown): inhibited |
| Nc1ncnc2c1ncn2[C@@H]1O[C@H](COP(=O)(O)OP(=O)(O)OC[C@H]2O[C@H](OP(=O)(O)O)[C@H](O)[C@@H]2O)[C@@H](O)[C@H]1O [Appr1p, ADP-ribose-1″-phosphate] | – | – | – | preference of Poa1p for Appr1p relative to pAp (Poa1p [4]; as measured by observed rates): at least 340 fold; kcat/KM difference in favor of Poa1p over Hal2p (Poa1p [4]; substrate Appr1p): 14 fold; lower KM of Poa1p relative to Hal2p (Poa1p [4]; substrate Appr1p): ~25 fold; Km (Poa1p [4]; [7]): 2.8 µM; kcat (Poa1p [4]; [7]): 0.0283 s⁻¹; Km (Hal2p [5]): 74 µM; kcat (Hal2p [5]): 0.0533 s⁻¹; extract amount by which Appr1p is 50% processed (yeast crude extracts; hal2-Δ extract): 1.2 µg; extract amount by which Appr1p is 50% processed (yeast crude extracts; poa1-Δ extract): 33 µg; extract amount by which Appr1p is 50% processed (yeast crude extracts; poa1-Δ, hal2-Δ double mutant extract): 20 µg; extract amount by which Appr1p is 50% processed (yeast crude extracts; wild-type extract): 1.8 µg |
| O=P(O)(O)OC[C@H]1OC(O)(CO)[C@@H](O)[C@@H]1O (stereo partly drawn) [fructose-6p] | < 2.00 | – | – | – |
| O=P(O)(O)O[C@H]1O[C@H](CO)[C@@H](O)[C@H](O)[C@H]1O [glucose-1p] | < 2.00 | – | – | – |
| O=C[C@H](O)COP(=O)(O)O [glyceraldehyde-3p] | < 2.00 | – | – | – |
| Nc1ncnc2c1ncn2[C@@H]1O[C@H](COP(=O)(O)O)[C@@H](OP(=O)(O)O)[C@H]1O [pAp] | < 2.00 | – | inhibited | Poa1p phosphatase activity on substrate (in words) (Poa1p [4]; conditions where a turnover of 0.005 min^−1 (0.3% of the activity with Appr1p) should be easily observed): no detectable activity; preference of Hal2p for pAp relative to Appr1p (Hal2p [5]; as measured by kcat/KM values): 10^4 fold; Km (Hal2p [5]): 0.1 µM; kcat (Hal2p [5]): 0.9 s⁻¹ |
| O=P(O)(O)O[C@H]1O[C@H](CO)[C@@H](O)[C@H]1O [ribose-1p] | < 2.00 | – | – | – |
| O=C[C@H](O)[C@H](O)[C@H](O)COP(=O)(O)O [ribose-5p, ribose 5-phosphate] | – | – | inhibited | pIC50 (Poa1p [1]): < 2.00 |
